In brackets after ≈: the same amount, converted by molar mass.
Legend:
Enterococcus faecium = assay: Antibacterial activity against Streptococcus faecium 77A after 18 to 24 hrs by agar dilution method; type: functional
Outline: (§1)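 MICs were determined by agar dilution on test agar. An overnight tryptosoy broth culture was diluted in the same broth to about 10⁶ cells/mL and spotted with an inoculating device onto agar containing serial twofold dilutions of compound. Plates were incubated at 37 °C for 18–20 h, and the MIC was the lowest concentration with no visible growth.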

Streptococcus agalactiae [1] = assay: Antibacterial activity against Streptococcus agalactiae B after 18 to 24 hrs by agar dilution method; type: functional; outline: as §1
Enterococcus durans = assay: Antibacterial activity against Streptococcus durans D after 18 to 24 hrs by agar dilution method; type: functional; outline: as §1
Salmonella paratyphi = assay: Antibacterial activity against Salmonella paratyphi A after 18 to 24 hrs by agar dilution method; type: functional, Salmonella enterica subsp. enterica serovar Paratyphi A; conditions: Salmonella enterica
Outline: (§2)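 Agar dilution on test agar with serial twofold dilutions of compound. Overnight tryptosoy broth cultures diluted in the same broth to about 10⁶ cells/mL, then applied with an inoculating device. Plates incubated at 37 °C for 18–20 h.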

Priestia megaterium = assay: Antibacterial activity against Bacillus megaterium after 18 to 24 hrs by agar dilution method; type: functional; outline: as §1
Pseudomonas aeruginosa [2] = assay: Antibacterial activity against Pseudomonas aeruginosa 9027 after 18 to 24 hrs by agar dilution method; type: functional; outline: as §1
Staphylococcus aureus [3] = assay: Antibacterial activity against Staphylococcus aureus 1218 after 18 to 24 hrs by agar dilution method; type: functional; outline: as §1
Staphylococcus = assay: Antibacterial activity against coagulase negative Staphylococcus after 18 to 24 hrs by agar dilution method; type: functional
Outline: (§3)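 Agar dilution on test agar holding serial twofold dilutions of compound. Overnight tryptosoy broth cultures were diluted in the same broth to about 10⁶ cells/mL and spotted with an inoculating device. Plates were incubated at 37 °C for 18–20 h.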

Enterococcus faecalis = assay: Antibacterial activity against Enterococcus faecalis 2347 after 18 to 24 hrs by agar dilution method; type: functional; outline: as §1
Streptococcus pyogenes = assay: Antibacterial activity against Streptococcus pyogenes 9889 after 18 to 24 hrs by agar dilution method; type: functional; outline: as §3
Streptococcus agalactiae [4] = assay: Antibacterial activity against Streptococcus agalactiae 32 after 18 to 24 hrs by agar dilution method; type: functional; outline: as §1
Streptococcus pneumoniae = assay: Antibacterial activity against Streptococcus pneumoniae 0025 after 18 to 24 hrs by agar dilution method; type: functional; outline: as §1
Haemophilus influenzae = assay: Antibacterial activity against Haemophilus influenzae 1210 after 18 to 24 hrs by agar dilution method; type: functional; outline: as §1
Escherichia coli [5] = assay: Antibacterial activity against Escherichia coli 04 after 18 to 24 hrs by agar dilution method; type: functional; outline: as §1
Klebsiella pneumoniae [6] = assay: Antibacterial activity against Klebsiella pneumoniae 523 after 18 to 24 hrs by agar dilution method; type: functional; outline: as §1
Citrobacter freundii = assay: Antibacterial activity against Citrobacter freundii 323 after 18 to 24 hrs by agar dilution method; type: functional; outline: as §1
Enterobacter cloacae [7] = assay: Antibacterial activity against Enterobacter cloacae 34 after 18 to 24 hrs by agar dilution method; type: functional; outline: as §1
Serratia marcescens [8] = assay: Antibacterial activity against Serratia marcescens 3349 after 18 to 24 hrs by agar dilution method; type: functional; outline: as §1
Acinetobacter baumannii = assay: Antibacterial activity against Acinetobacter baumannii 2289 after 18 to 24 hrs by agar dilution method; type: functional; outline: as §1
Pseudomonas aeruginosa [9] = assay: Antibacterial activity against Pseudomonas aeruginosa 5455 after 18 to 24 hrs by agar dilution method; type: functional; outline: as §1
Staphylococcus aureus [10] = assay: Antibacterial activity against Staphylococcus aureus giorgio after 18 to 24 hrs by agar dilution method; type: functional; outline: as §1
Staphylococcus aureus [11] = assay: Antibacterial activity against Staphylococcus aureus 209P after 18 to 24 hrs by agar dilution method; type: functional; outline: as §1
Staphylococcus aureus [12] = assay: Antibacterial activity against Staphylococcus aureus 503 after 18 to 24 hrs by agar dilution method; type: functional; outline: as §1
Micrococcus luteus = assay: Antibacterial activity against Micrococcus luteus ATCC 9341 after 18 to 24 hrs by agar dilution method; type: functional; outline: as §1
Pseudomonas aeruginosa [13] = assay: Antibacterial activity against Pseudomonas aeruginosa 77/2 after 18 to 24 hrs by agar dilution method; type: functional; outline: as §1
Pseudomonas aeruginosa [14] = assay: Antibacterial activity against Pseudomonas aeruginosa 110/2 after 18 to 24 hrs by agar dilution method; type: functional; outline: as §1
Pseudomonas aeruginosa [15] = assay: Antibacterial activity against Pseudomonas aeruginosa 880/2 after 18 to 24 hrs by agar dilution method; type: functional; outline: as §1
Burkholderia cepacia = assay: Antibacterial activity against Pseudomonas cepacia after 18 to 24 hrs by agar dilution method; type: functional; outline: as §1
Escherichia coli [16] = assay: Antibacterial activity against Escherichia coli 086 after 18 to 24 hrs by agar dilution method; type: functional; outline: as §1
Escherichia coli [17] = assay: Antibacterial activity against Escherichia coli 0114 after 18 to 24 hrs by agar dilution method; type: functional; outline: as §1
Escherichia coli [18] = assay: Antibacterial activity against Escherichia coli 0126 after 18 to 24 hrs by agar dilution method; type: functional; outline: as §1
Escherichia coli [19] = assay: Antibacterial activity against Escherichia coli V6311/65 after 18 to 24 hrs by agar dilution method; type: functional; outline: as §1
Escherichia coli [20] = assay: Antibacterial activity against Escherichia coli TEM after 18 to 24 hrs by agar dilution method; type: functional; outline: as §1
Escherichia coli [21] = assay: Antibacterial activity against Escherichia coli 1507 after 18 to 24 hrs by agar dilution method; type: functional; outline: as §1
Salmonella typhimurium = assay: Antibacterial activity against Salmonella Typhimurium after 18 to 24 hrs by agar dilution method; type: functional, Salmonella enterica subsp. enterica serovar Typhimurium; conditions: Salmonella enterica; outline: as §1
Salmonella typhi = assay: Antibacterial activity against Salmonella typhi after 18 to 24 hrs by agar dilution method; type: functional, Salmonella enterica subsp. enterica serovar Typhi; conditions: Salmonella enterica; outline: as §2
Salmonella = assay: Antibacterial activity against Salmonella orion after 18 to 24 hrs by agar dilution method; type: functional; outline: as §1
[22] = Antibacterial activity against Salmonella give after 18 to 24 hrs by agar dilution method; type: functional, Salmonella enterica subsp. enterica serovar Give; conditions: Salmonella enterica; outline: as §1
Serratia marcescens [23] = assay: Antibacterial activity against Serratia marcescens 370 after 18 to 24 hrs by agar dilution method; type: functional; outline: as §1
Klebsiella pneumoniae [24] = assay: Antibacterial activity against Klebsiella pneumoniae 477 after 18 to 24 hrs by agar dilution method; type: functional; outline: as §1
Proteus mirabilis [25] = assay: Antibacterial activity against Proteus mirabilis 112/3 after 18 to 24 hrs by agar dilution method; type: functional; outline: as §1
Enterobacter cloacae [26] = assay: Antibacterial activity against Enterobacter cloacae after 18 to 24 hrs by agar dilution method; type: functional; outline: as §1
Enterobacter cloacae [27] = assay: Antibacterial activity against Enterobacter cloacae 417 after 18 to 24 hrs by agar dilution method; type: functional; outline: as §1
Serratia marcescens [28] = assay: Antibacterial activity against Serratia marcescens 6093 after 18 to 24 hrs by agar dilution method; type: functional; outline: as §1
Serratia marcescens [29] = assay: Antibacterial activity against Serratia marcescens 14273 after 18 to 24 hrs by agar dilution method; type: functional; outline: as §1
Proteus mirabilis [30] = assay: Antibacterial activity against Proteus mirabilis 174/3 after 18 to 24 hrs by agar dilution method; type: functional; outline: as §1
Proteus vulgaris = assay: Antibacterial activity against Proteus vulgaris 868 after 18 to 24 hrs by agar dilution method; type: functional; outline: as §1
Providencia rettgeri [31] = assay: Antibacterial activity against Proteus rettgeri 936 after 18 to 24 hrs by agar dilution method; type: functional; outline: as §1
Providencia rettgeri [32] = assay: Antibacterial activity against Proteus rettgeri 937 after 18 to 24 hrs by agar dilution method; type: functional; outline: as §1
Pasteurella multocida = assay: Antibacterial activity against Pasteurella multocida after 18 to 24 hrs by agar dilution method; type: functional; outline: as §1
Trueperella pyogenes = assay: Antibacterial activity against Corynebacterium pyogenes after 18 to 24 hrs by agar dilution method; type: functional; outline: as §1
[33] = tested on: Corynebacterium diphtheriae; assay: Antibacterial activity against Corynebacterium diphtheriae after 18 to 24 hrs by agar dilution method; type: functional; outline: as §1
Bacillus subtilis = assay: Antibacterial activity against Bacillus subtilis ATCC 6633 after 18 to 24 hrs by agar dilution method; type: functional; outline: as §1
[34] = Antibacterial activity against Salmonella oranienburg after 18 to 24 hrs by agar dilution method; type: functional, Salmonella enterica subsp. enterica serovar Oranienburg; conditions: Salmonella enterica; outline: as §1

C[C@@H](O)C1C(=O)N2C(C(=O)O)=C(S[C@@H]3CN[C@H](CN4CCCN(C)S4(=O)=O)C3)[C@H](C)C12 (stereo partly drawn)
MIC (Enterococcus faecium): < 0.01 µg/mL
MIC (Streptococcus agalactiae [1]): 0.02 µg/mL (≈ 0.0421 µM)
MIC (Enterococcus durans): 0.1 µg/mL (≈ 0.211 µM)
MIC (Salmonella paratyphi): 0.05 µg/mL (≈ 0.105 µM)
MIC (Priestia megaterium): 0.05 µg/mL (≈ 0.105 µM)
MIC (Pseudomonas aeruginosa [2]): 1.6 µg/mL (≈ 3.37 µM)
MIC (Staphylococcus aureus [3]): 6.25 µg/mL (≈ 13.2 µM)
MIC (Staphylococcus): 0.049 µg/mL (≈ 0.103 µM)
MIC (Enterococcus faecalis): 3.12 µg/mL (≈ 6.57 µM)
MIC (Streptococcus pyogenes): < 0.01 µg/mL
MIC (Streptococcus agalactiae [4]): < 0.01 µg/mL
MIC (Streptococcus pneumoniae): 0.01 µg/mL (≈ 0.0211 µM)
MIC (Haemophilus influenzae): 3.12 µg/mL (≈ 6.57 µM)
MIC (Escherichia coli [5]): 0.025 µg/mL (≈ 0.0527 µM)
MIC (Klebsiella pneumoniae [6]): 0.025 µg/mL (≈ 0.0527 µM)
MIC (Citrobacter freundii): 0.025 µg/mL (≈ 0.0527 µM)
MIC (Enterobacter cloacae [7]): 0.025 µg/mL (≈ 0.0527 µM)
MIC (Serratia marcescens [8]): 0.049 µg/mL (≈ 0.103 µM)
MIC (Acinetobacter baumannii): 3.12 µg/mL (≈ 6.57 µM)
MIC (Pseudomonas aeruginosa [9]): 1.56 µg/mL (≈ 3.29 µM)
MIC (Staphylococcus aureus [10]): 0.05 µg/mL (≈ 0.105 µM)
MIC (Staphylococcus aureus [11]): 0.02 µg/mL (≈ 0.0421 µM)
MIC (Staphylococcus aureus [12]): 0.01 µg/mL (≈ 0.0211 µM)
MIC (Micrococcus luteus): 0.02 µg/mL (≈ 0.0421 µM)
MIC (Pseudomonas aeruginosa [13]): 1.6 µg/mL (≈ 3.37 µM)
MIC (Pseudomonas aeruginosa [14]): 0.8 µg/mL (≈ 1.69 µM)
MIC (Pseudomonas aeruginosa [15]): 0.4 µg/mL (≈ 0.843 µM)
MIC (Burkholderia cepacia): 0.4 µg/mL (≈ 0.843 µM)
MIC (Escherichia coli [16]): 0.02 µg/mL (≈ 0.0421 µM)
MIC (Escherichia coli [17]): 0.02 µg/mL (≈ 0.0421 µM)
MIC (Escherichia coli [18]): 0.02 µg/mL (≈ 0.0421 µM)
MIC (Escherichia coli [19]): 0.05 µg/mL (≈ 0.105 µM)
MIC (Escherichia coli [20]): 0.01 µg/mL (≈ 0.0211 µM)
MIC (Escherichia coli [21]): 0.02 µg/mL (≈ 0.0421 µM)
MIC (Salmonella typhimurium): 0.1 µg/mL (≈ 0.211 µM)
MIC (Salmonella typhi): 0.03 µg/mL (≈ 0.0632 µM)
MIC (Salmonella): 0.1 µg/mL (≈ 0.211 µM)
MIC [22]: 0.1 µg/mL (≈ 0.211 µM)
MIC (Serratia marcescens [23]): 0.1 µg/mL (≈ 0.211 µM)
MIC (Klebsiella pneumoniae [24]): 0.05 µg/mL (≈ 0.105 µM)
MIC (Proteus mirabilis [25]): 0.2 µg/mL (≈ 0.421 µM)
MIC (Enterobacter cloacae [26]): 0.01 µg/mL (≈ 0.0211 µM)
MIC (Enterobacter cloacae [27]): 0.02 µg/mL (≈ 0.0421 µM)
MIC (Serratia marcescens [28]): 0.2 µg/mL (≈ 0.421 µM)
MIC (Serratia marcescens [29]): 0.4 µg/mL (≈ 0.843 µM)
MIC (Proteus mirabilis [30]): 0.2 µg/mL (≈ 0.421 µM)
MIC (Proteus vulgaris): 0.4 µg/mL (≈ 0.843 µM)
MIC (Providencia rettgeri [31]): 0.4 µg/mL (≈ 0.843 µM)
MIC (Providencia rettgeri [32]): 0.4 µg/mL (≈ 0.843 µM)
MIC (Pasteurella multocida): 0.05 µg/mL (≈ 0.105 µM)
MIC (Trueperella pyogenes): 0.01 µg/mL (≈ 0.0211 µM)
MIC [33]: 0.01 µg/mL (≈ 0.0211 µM)
MIC (Bacillus subtilis): 0.03 µg/mL (≈ 0.0632 µM)
MIC [34]: 0.1 µg/mL (≈ 0.211 µM)

C[C@@H](O)C1C(=O)N2C(C(=O)O)=C(S[C@@H]3CN[C@H](CN4CCN(Cc5ccccc5)S4(=O)=O)C3)[C@H](C)C12 (stereo partly drawn)
MIC (Staphylococcus aureus [3]): 3.12 µg/mL (≈ 5.81 µM)
MIC (Staphylococcus): 0.098 µg/mL (≈ 0.183 µM)
MIC (Enterococcus faecalis): 3.12 µg/mL (≈ 5.81 µM)
MIC (Streptococcus pyogenes): 0.02 µg/mL (≈ 0.0373 µM)
MIC (Streptococcus agalactiae [4]): 0.02 µg/mL (≈ 0.0373 µM)
MIC (Streptococcus pneumoniae): 0.025 µg/mL (≈ 0.0466 µM)
MIC (Haemophilus influenzae): 12.5 µg/mL (≈ 23.3 µM)
MIC (Escherichia coli [5]): 0.195 µg/mL (≈ 0.363 µM)
MIC (Klebsiella pneumoniae [6]): 0.781 µg/mL (≈ 1.46 µM)
MIC (Citrobacter freundii): 0.781 µg/mL (≈ 1.46 µM)
MIC (Enterobacter cloacae [7]): 0.781 µg/mL (≈ 1.46 µM)
MIC (Serratia marcescens [8]): 6.25 µg/mL (≈ 11.6 µM)
MIC (Acinetobacter baumannii): 50 µg/mL (≈ 93.2 µM)
MIC (Pseudomonas aeruginosa [9]): 100 µg/mL (≈ 186 µM)
